NS3 helicase inh = HCV NS3 helicase inhibition; NS3 helicase DNA unwinding, Cy5 molecular beacon fluorescence; inhibition, % at 10.9 µM; 0.56% of 290,000 active;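 active means inhibition above the mean of all tested compounds plus 3 SD, set per campaign, cut at about 35% in these data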;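 further: 0% = DMSO wells and 100% = thioflavine S control wells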
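Assay system – hepatitis C virus NS3 helicase domain fragment enzyme · Buffer or medium – MOPS pH 6.5, MgCl2, DTT, Tween20, BSA · Reagent – Cy5/quencher beacon DNA duplex and ATP to start · Compound – single 10.9 µM dose · Timing – 1 h at 25 °C · Technique – Cy5 beacon fluorescence read at start and 1 h · Measure – % inhibition of unwinding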
pCIP destab = p/CIP protein destabilization | Q05BA5 | decrease of EGFP signal, % at 10 µM | F442A p/CIP-EGFP cells, EGFP fluorescence, 16 h | 0.01% of 290,000 active;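 active means EGFP signal decrease of at least 30% at 10 µM or well 3 SD below plate mean, unless failing retest; inactive means the rest, including hits failing retest or dose response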
GPR7 antagonist = blocks human GPR7 receptor signaling; P48145; GPR7-expressing cells, fluorescence antagonist assay; AID 1861; inhibition, % at 4.4 µM; 1.1% of 290,000 active; in the data active means inhibition above about 16%, passing the limit was not always enough;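 further: cells stimulated with the agonist NPW; 0% = agonist with vehicle and 100% = vehicle without agonist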
DNA FID counter = fluorescent intercalator displacement, NS3 helicase counter-screen; DNA fluorescent intercalator displacement, fluorescence; inhibition, % at 7.9 µM; 0.17% of 290,000 active; AID 1845; in the data active means inhibition above about 37%;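 further: 0% = vehicle and 100% = reference compound; higher means more ethidium bromide displaced from hairpin DNA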
HCV core dimer = HCV core protein dimerization inhibition; TR-FRET GST/Flag-core106 dimerization, 1536-well; inhibition, % at 5 µM; 0.33% of 300,000 active;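 active means inhibition above the mean of all tested compounds plus 3 SD, set per screening campaign, cut at about 45% in these data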
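Assay system: Tagged HCV core106 pair (GST and Flag) | Buffer or medium: KF-containing HEPES buffer, pH 7.45, DTT, CHAPS, BSA | Also added: Eu donor and XL665 acceptor anti-tag antibodies | Dosing: One concentration, 5 µM, in 0.5% DMSO | Timing: 4 h at 22.5 °C | Technique: TR-FRET 671 and 617 nm emission | Repeats: Singlicate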
GPR7 antag conf = human GPR7 antagonism, confirmation assay | shares compounds with GPR7 antagonist | GPR7-expressing cells, calcium fluorescence antagonist mode | inhibition, % at 4.4 µM | 52% of 2,400 active | AID 1952; in the data active means inhibition above about 24%;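 further: stimulated with the GPR7 agonist NPW; 0% = agonist plus vehicle and 100% = vehicle alone without agonist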
MCHR1 antagonist = MCHR1 (human) antagonism in GPR7 counter-screen; inhibition, % at 4.4 µM; MCHR1-expressing cells, fluorescence antagonist assay; 62% of 2,400 active; shares compounds with GPR7 antagonist; AID 2148; in the data active means inhibition above about 22%;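 further: 0% = vehicle with agonist and 100% = vehicle without agonist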
An asterisk follows results filed as active; . = no result shown. Compounds with a hit are over-represented: about 1.9% of the library has one in this group of screens.

SMILES | NS3 helicase inh | pCIP destab | GPR7 antagonist | DNA FID counter | HCV core dimer | GPR7 antag conf | MCHR1 antagonist
CCCN(CCC)C1=CC(=[N+]2CCCC2)CC(C)(C)C1 | -8.4 | -10.2 | 51.9* | 3.7 | -2.5 | 57.8* | 51.1*
NCC12CC3CC(C1)CC(c1ccc(Br)cc1)(C3)C2 | -52.3 | -5.7 | 47.6* | 22.6 | 1.9 | 28.7* | 32.8*
Cc1ccc(CS(=O)(=O)c2ncc(Cl)c(C(=O)Nc3ccc(OC(F)F)cc3)n2)cc1 | -5.8 | -13.6 | 42.6* | -16.4 | -3.1 | 83.9* | 96.4*
O=C(NCCc1ccccc1)c1nccc2ccccc12 | . | . | . | . | -11.5 | . | .
COc1ccc2c(c1OC)C(=O)N(c1cccc(C)c1)C2 | 2.5 | 10.6 | -6.6 | -6.2 | 1.7 | . | .
C=CCSC1=N/C(=C\c2sccc2C)C(=O)S1 | 15.0 | -6.4 | -6.0 | -3.1 | -1.9 | . | .
N#Cc1nc(COc2ccccc2)oc1NCCN1CCOCC1 | 4.2 | -13.3 | 4.2 | -5.5 | -1.6 | . | .
C#CCNC(=O)C1=C[C@H](c2cn(C(C)=O)c3ccccc23)C[C@H](OCc2ccc(CO)cc2)O1 | -13.0 | -5.3 | 38.3* | -43.2 | 3.5 | 18.2 | 38.1*
CC1CCCCC1NC(=O)CN1C(=O)CSc2cc(S(=O)(=O)N3CCCCCC3)ccc21 (configuration not stated) | 8.8 | -2.3 | 27.7* | -42.2 | 6.9 | 22.8 | 17.6
CCOC(=O)C1(CCOc2ccccc2)CCN(Cc2cccc(OC)c2OC)CC1 | -37.7 | -4.4 | 32.4* | 29.4 | -18.2 | 24.2* | 54.3*
COc1cc([C@H]2c3[nH]c4ccccc4c3C[C@H]3C(=O)N4[C@@H](c5cc(OC)c(OC)c(OC)c5)c5[nH]c6ccccc6c5C[C@H]4C(=O)N23)cc(OC)c1OC | -19.7 | -1.7 | -3.0 | -17.8 | 29.3 | . | .
O=C(/C=C/c1ccc2c(c1)OCO2)NC1CCCC1 | 1.8 | -3.5 | 0.5 | -5.1 | -12.3 | . | .
Cc1ccc(C(=O)NCc2n[nH]c(=S)n2-c2ccccc2)cc1[N+](=O)[O-] | 1.9 | 3.1 | 8.3 | 1.2 | -2.5 | . | .
Cc1cc(/C=N/NC(=O)c2cccc(N(C)C)c2)c(C)n1-c1cc(C(=O)O)cc(C(=O)O)c1 | 24.8 | 1.1 | 0.8 | -28.1 | . | . | .
COc1ccc(NC(=O)C(OC(=O)c2cnccn2)c2ccccc2)cc1Cl (configuration not stated) | -9.3 | -12.0 | 31.6* | -10.8 | -0.2 | 18.8 | 20.0
COc1cc(C(=O)OCC(=O)Nc2nnc(-c3ccccc3)o2)cc(OC)c1OC | . | . | . | . | 2.1 | . | .
COc1ccccc1N1CN(CCc2ccccc2)CNC1=S | 6.4 | -34.8 | 30.0* | -14.0 | -0.5 | 5.2 | -2.0
Clc1ccc(Cn2ncc3c(NCc4ccco4)ncnc32)c(Cl)c1 | -10.8 | 5.1 | 28.0* | -17.2 | -0.1 | 36.9* | 55.5*
O=C(Nc1ccc(Br)cc1)c1cnc[nH]1 | -9.6 | 1.8 | -4.1 | -7.5 | 0.1 | . | .
COc1cccc(NC(=O)Cn2nnc(C(=O)Nc3ccccc3)c2N)c1 | 0.3 | -3.7 | -17.0 | 0.3 | 8.3 | . | .
C=CCn1c2ccccc2c(=O)c2cc(C#CC3(O)CCCCC3)ccc21 | -29.7 | -5.7 | 46.3* | -32.8 | 13.4 | 43.2* | 46.0*
COc1ccc(-c2cn(Cc3ccc([N+](=O)[O-])cc3)nn2)cc1 | 25.5 | 1.4 | 19.0 | -14.2 | -19.5 | . | .
COc1ccc(CN2CCN(S(=O)(=O)c3ccc(C)cc3)CC2)cc1OC | . | . | . | . | -0.5 | . | .
COc1ccccc1N1C(=O)C=C(Sc2nc(C)cc(C)n2)C1=O | 10.8 | -5.3 | -17.5 | -24.8 | 1.0 | . | .
c1ccc(CCc2nn3c(Cn4cnc5ccccc54)nnc3s2)cc1 | 8.8 | -12.1 | 22.6* | -22.0 | 4.4 | 17.9 | 27.9*
CCOC(=O)C1CCN(c2ncnc3c2nnn3Cc2ccccc2Cl)CC1 | -2.0 | -6.2 | 21.6* | -20.6 | -1.5 | 26.5* | 28.6*
CCc1cccc(CC)c1NC(=O)CN1CC(C)SC1=NC1CCCCC1 (configuration not stated) | -17.0 | -14.1 | 38.5* | 14.2 | -3.1 | 54.8* | 32.6*
CN1CCN(c2ccccc2NC(=O)Cc2ccc(Cl)cc2)CC1 | 20.4 | -2.5 | . | 5.5 | -1.3 | . | 12.0

Source: PubChem BioAssay
